Data taken from the M2OR odorant receptor database.
Changes are numbered by the printed parent chain.

Assays:
Settings in all cases: stereoisomer not certain
OR51B5 (Homo sapiens) = biological target: T1, OR51B5 (Homo sapiens) (UniProt Q9H339)
T1 sequence (whole entry): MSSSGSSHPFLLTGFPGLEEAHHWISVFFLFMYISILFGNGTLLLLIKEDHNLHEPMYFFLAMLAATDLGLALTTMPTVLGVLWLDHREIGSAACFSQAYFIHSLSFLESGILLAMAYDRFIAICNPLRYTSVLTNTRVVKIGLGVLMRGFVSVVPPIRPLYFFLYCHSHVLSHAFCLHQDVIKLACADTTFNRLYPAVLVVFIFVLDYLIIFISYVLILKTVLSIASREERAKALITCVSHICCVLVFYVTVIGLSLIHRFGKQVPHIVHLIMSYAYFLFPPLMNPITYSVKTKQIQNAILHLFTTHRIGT
Summary of the method: (§1)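 Transient luciferase assays in mammalian cell lines were common, though methods varied by source. The values come from published papers and their supplementary material, with extra details from the original authors when needed. Responsive refers to a measured signal the original authors judged statistically different from baseline, and non-responsive (inactive) to the remainder.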

OR4S2 (Homo sapiens) = biological target: T2, OR4S2 (Homo sapiens) (UniProt Q8NH73)
T2 sequence (whole entry): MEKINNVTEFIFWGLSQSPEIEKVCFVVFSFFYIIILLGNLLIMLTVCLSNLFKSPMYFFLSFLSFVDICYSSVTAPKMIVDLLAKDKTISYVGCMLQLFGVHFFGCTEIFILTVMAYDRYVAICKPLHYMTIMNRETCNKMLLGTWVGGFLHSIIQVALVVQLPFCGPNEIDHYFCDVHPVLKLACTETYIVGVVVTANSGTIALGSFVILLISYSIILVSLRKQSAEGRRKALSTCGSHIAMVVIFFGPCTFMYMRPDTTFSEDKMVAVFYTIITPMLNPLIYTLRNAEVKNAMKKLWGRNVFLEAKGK
Summary of the method: as §1

OR4X1 (Homo sapiens) = biological target: T3, OR4X1 (Homo sapiens) (UniProt Q8NH49)
T3 sequence (whole entry): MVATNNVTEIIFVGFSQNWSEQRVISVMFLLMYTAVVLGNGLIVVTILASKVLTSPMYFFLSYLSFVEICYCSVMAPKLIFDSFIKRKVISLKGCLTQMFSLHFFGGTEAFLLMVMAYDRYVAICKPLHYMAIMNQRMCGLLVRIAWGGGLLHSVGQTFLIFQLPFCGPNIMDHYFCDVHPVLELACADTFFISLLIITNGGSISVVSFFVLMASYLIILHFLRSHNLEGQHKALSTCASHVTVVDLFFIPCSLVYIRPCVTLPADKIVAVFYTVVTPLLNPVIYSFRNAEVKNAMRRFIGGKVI
Summary of the method: as §1

OR4X2 (Homo sapiens) = biological target: T4, OR4X2 (Homo sapiens) (UniProt Q8NGF9)
T4 sequence (whole entry): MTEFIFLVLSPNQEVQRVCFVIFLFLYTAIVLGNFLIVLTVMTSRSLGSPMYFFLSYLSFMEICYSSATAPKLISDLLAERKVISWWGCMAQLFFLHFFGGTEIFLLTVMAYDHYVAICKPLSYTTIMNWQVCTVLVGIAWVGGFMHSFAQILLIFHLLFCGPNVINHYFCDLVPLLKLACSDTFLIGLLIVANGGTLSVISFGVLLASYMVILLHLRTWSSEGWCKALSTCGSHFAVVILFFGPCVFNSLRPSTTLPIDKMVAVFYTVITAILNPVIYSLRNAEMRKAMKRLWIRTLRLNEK
Summary of the method: as §1

OR51A2 (Homo sapiens) = biological target: T5, OR51A2 (Homo sapiens) (UniProt Q8NGJ7)
T5 sequence (whole entry): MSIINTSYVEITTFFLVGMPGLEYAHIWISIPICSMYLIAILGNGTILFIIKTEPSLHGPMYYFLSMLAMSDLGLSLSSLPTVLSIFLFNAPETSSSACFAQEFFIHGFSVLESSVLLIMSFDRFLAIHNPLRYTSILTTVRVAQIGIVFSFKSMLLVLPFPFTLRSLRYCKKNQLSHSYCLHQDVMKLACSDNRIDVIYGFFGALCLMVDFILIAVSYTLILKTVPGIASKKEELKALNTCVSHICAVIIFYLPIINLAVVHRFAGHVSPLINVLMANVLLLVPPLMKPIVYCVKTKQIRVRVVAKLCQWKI
Summary of the method: as §1

OR51A4 (Homo sapiens) = biological target: T6, OR51A4 (Homo sapiens) (UniProt Q8NGJ6)
T6 sequence (whole entry): T5 sequence (whole entry) with G59E, T94I, S97N, S167N, P227L, E235Q, G267R, M288T, K289N, W311R
Summary of the method: as §1

OR51A7 (Homo sapiens) = biological target: T7, OR51A7 (Homo sapiens) (UniProt Q8NH64)
T7 sequence (whole entry): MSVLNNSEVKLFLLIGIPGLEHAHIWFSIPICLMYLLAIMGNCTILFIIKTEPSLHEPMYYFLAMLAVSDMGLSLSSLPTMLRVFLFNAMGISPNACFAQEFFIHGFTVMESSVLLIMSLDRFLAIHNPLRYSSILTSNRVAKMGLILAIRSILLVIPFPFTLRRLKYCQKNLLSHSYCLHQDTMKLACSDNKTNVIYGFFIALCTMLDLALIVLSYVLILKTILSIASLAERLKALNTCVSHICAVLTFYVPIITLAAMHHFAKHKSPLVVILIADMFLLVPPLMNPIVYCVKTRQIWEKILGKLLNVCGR
Summary of the method: as §1

OR51B2 (Homo sapiens) = biological target: T8, OR51B2 (Homo sapiens) (UniProt Q9Y5P1)
T8 sequence (whole entry): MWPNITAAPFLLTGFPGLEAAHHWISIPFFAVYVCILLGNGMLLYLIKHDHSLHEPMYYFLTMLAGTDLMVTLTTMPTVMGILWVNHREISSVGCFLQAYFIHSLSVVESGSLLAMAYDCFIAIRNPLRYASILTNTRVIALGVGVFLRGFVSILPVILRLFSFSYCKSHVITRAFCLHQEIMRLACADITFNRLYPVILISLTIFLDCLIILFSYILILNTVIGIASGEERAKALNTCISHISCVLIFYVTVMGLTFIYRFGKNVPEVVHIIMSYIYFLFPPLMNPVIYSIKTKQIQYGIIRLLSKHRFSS
Summary of the method: as §1

OR51B4 (Homo sapiens) = biological target: T9, OR51B4 (Homo sapiens) (UniProt Q9Y5P0)
T9 sequence (whole entry): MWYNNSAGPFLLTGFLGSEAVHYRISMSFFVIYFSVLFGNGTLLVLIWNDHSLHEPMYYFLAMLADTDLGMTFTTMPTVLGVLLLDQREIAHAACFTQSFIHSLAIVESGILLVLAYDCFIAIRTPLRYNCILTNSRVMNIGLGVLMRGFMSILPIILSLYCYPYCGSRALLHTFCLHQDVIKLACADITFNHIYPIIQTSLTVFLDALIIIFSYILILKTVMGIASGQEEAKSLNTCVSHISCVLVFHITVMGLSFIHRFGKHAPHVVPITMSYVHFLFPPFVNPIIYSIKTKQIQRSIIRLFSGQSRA
Summary of the method: as §1

OR51B6 (Homo sapiens) = biological target: T10, OR51B6 (Homo sapiens) (UniProt Q9H340)
T10 sequence (whole entry): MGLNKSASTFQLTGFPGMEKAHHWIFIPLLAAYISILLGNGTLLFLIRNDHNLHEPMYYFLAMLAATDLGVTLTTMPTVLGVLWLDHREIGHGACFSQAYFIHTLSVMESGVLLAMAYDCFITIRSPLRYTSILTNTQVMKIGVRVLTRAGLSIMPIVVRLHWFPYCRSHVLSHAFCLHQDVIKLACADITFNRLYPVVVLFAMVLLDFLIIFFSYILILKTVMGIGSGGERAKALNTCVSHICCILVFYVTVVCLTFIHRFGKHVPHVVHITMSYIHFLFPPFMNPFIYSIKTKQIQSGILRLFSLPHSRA
Summary of the method: as §1

OR51D1 (Homo sapiens) = biological target: T11, OR51D1 (Homo sapiens) (UniProt Q8NGF3)
T11 sequence (whole entry): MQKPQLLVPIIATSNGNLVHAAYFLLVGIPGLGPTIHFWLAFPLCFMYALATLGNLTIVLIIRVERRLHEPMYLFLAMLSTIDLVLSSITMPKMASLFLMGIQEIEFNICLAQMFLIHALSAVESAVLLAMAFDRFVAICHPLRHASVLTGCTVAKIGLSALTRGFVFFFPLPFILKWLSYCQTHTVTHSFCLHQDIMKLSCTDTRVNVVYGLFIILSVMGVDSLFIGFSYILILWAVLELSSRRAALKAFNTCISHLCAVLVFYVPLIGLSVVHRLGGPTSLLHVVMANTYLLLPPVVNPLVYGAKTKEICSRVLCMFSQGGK
Summary of the method: as §1

OR51E1 (Homo sapiens) = biological target: T12, OR51E1 (Homo sapiens) (UniProt Q8TCB6)
T12 sequence (whole entry): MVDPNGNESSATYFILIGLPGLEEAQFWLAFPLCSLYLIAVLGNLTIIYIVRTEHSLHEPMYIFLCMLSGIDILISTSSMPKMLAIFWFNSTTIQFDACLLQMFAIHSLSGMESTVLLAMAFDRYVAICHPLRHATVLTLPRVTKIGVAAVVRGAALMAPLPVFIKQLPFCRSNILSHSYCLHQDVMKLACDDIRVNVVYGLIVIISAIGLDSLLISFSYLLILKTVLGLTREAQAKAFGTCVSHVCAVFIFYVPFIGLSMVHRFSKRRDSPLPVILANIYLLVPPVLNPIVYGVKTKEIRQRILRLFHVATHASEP
Summary of the method: as §1

OR51E2 (Homo sapiens) = biological target: T13, OR51E2 (Homo sapiens) (UniProt Q9H255)
T13 sequence (whole entry): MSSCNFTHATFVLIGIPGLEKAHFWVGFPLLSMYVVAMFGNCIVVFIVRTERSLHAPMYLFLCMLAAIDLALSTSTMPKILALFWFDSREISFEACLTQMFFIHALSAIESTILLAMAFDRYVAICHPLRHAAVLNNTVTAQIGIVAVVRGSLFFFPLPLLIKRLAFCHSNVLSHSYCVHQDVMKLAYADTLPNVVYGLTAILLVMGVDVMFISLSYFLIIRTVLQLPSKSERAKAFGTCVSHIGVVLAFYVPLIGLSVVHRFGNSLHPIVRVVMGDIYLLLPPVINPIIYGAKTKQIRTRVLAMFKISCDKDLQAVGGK
Summary of the method: as §1

OR51F1 (Homo sapiens) = biological target: T14, OR51F1 (Homo sapiens) (UniProt A6NGY5)
T14 sequence (whole entry): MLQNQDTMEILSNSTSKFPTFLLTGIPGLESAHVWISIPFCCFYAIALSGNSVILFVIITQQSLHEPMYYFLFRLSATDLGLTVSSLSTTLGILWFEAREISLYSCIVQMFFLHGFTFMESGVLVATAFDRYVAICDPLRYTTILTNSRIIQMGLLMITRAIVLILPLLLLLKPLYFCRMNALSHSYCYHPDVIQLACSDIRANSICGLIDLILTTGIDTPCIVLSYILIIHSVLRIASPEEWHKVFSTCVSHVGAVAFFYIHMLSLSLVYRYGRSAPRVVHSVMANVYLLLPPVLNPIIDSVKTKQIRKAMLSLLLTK
Summary of the method: as §1

OR51F2 (Homo sapiens) = biological target: T15, OR51F2 (Homo sapiens) (UniProt Q8NH61)
T15 sequence (whole entry): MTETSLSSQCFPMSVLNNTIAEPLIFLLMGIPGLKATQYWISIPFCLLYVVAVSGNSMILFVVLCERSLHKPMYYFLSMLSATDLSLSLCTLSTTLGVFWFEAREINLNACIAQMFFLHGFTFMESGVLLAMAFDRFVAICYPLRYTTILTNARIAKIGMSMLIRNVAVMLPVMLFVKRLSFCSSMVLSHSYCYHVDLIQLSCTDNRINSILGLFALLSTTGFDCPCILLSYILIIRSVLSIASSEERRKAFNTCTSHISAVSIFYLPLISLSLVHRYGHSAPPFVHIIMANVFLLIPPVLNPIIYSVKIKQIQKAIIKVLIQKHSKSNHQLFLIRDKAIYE
Summary of the method: as §1

OR51G1 (Homo sapiens) = biological target: T16, OR51G1 (Homo sapiens) (UniProt Q8NGK1)
T16 sequence (whole entry): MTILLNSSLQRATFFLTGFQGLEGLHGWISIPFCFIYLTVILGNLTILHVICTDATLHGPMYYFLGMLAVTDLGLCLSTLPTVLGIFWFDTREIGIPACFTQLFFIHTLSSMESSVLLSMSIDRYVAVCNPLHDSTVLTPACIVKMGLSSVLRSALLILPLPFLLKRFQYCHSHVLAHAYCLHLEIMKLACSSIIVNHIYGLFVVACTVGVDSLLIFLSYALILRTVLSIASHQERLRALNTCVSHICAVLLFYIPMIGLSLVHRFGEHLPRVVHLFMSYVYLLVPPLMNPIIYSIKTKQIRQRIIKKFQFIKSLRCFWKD
Summary of the method: as §1

OR51G2 (Homo sapiens) = biological target: T17, OR51G2 (Homo sapiens) (UniProt Q8NGK0)
T17 sequence (whole entry): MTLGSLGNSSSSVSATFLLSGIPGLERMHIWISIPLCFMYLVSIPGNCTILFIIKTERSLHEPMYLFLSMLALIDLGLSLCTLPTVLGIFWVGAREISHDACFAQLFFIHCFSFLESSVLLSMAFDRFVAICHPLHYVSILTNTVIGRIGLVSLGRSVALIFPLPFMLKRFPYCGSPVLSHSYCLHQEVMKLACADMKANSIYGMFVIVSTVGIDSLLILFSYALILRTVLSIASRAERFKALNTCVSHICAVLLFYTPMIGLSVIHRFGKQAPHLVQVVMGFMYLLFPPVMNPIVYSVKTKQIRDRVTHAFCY
Summary of the method: as §1

OR51I1 (Homo sapiens) = biological target: T18, OR51I1 (Homo sapiens) (UniProt Q9H343)
T18 sequence (whole entry): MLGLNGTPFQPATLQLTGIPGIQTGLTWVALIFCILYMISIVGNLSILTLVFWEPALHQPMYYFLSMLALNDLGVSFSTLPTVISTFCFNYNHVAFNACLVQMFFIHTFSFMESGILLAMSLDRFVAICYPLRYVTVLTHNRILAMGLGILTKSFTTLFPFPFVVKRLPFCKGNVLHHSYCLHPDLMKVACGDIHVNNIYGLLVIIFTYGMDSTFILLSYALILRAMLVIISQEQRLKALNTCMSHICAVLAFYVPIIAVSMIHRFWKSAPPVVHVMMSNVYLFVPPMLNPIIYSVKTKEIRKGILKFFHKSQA
Summary of the method: as §1

Measured: odorant receptor agonist call;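 further: active if original authors judged signal statistically different from baseline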

CCC(C)CO (centres undefined)
inactive: OR51B5 (Homo sapiens)

CCCCCC(S)C(C)CO (centres undefined)
inactive: all assays above
